# Shown are actives, neighbours in structure and some others; about 3.9% of the full set was active somewhere.
# AHR act – activators of human aryl hydrocarbon receptor. AID 2796. AHR-responsive luciferase reporter cells, luminescence. activation, % at 5 µM. 2.5% of 320,000 active. P35869; in the data active = activation above about 47%;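 also: 0% = vehicle wells and 100% = reference agonist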
# SR-BI DiI-HDL act – SR-BI HDL lipid transfer activation; activation, % at 12.5 µM; 0.096% of 320,000 active; CHO ldlA[mSR-BI] cells, DiI-HDL uptake fluorescence, 3 h; 100 = double the neutral-control signal;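 active = mean replicate activation of at least 60% and every replicate at or above 60%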;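 also: 0% = median plate neutral-control signal and 100% = twice that signal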
#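 System: LDL receptor-deficient CHO ldlA cells overexpressing murine SR-BI | Timing: 3 h uptake period with compound, 37 °C | Medium: HEPES-buffered (25 mM, pH 7.4) F12 plus 0.5% BSA | Dosing: Single-point compound dose | Signal: Bottom-read fluorescence, 550/595 nm | Read-out: Retained DiI signal reflecting DiI-HDL uptake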
# ABCB6 inh MLPCN – human ABCB6 transporter inhibition | Q9NP58 | K562-ABCB6 porphyrin accumulation, flow cytometry, 1 h; stronger effect = lower value | fluorescence ratio to DMSO, % at 10 µM | 0.19% of 360,000 active | AID 602162;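 active = fluorescence ratio to DMSO below 75%, the collection mean minus 3 SD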;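 also: signal is porphyrin accumulated inside mitochondria; 100% equals median channel fluorescence of DMSO control wells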
# SR-BI DiI inh – blocks mouse SR-BI lipid uptake from DiI-HDL; ldlA[mSR-BI] CHO cells, DiI-HDL uptake fluorescence, 3 h; inhibition, % at 12.5 µM; 0.96% of 320,000 active;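 active = mean replicate inhibition of at least 70% and a set share of replicates each scoring 70 or more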;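 also: 0% = median of neutral control wells and 100% = median of positive control wells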
# Target sequence (Q61009 whole entry, looked up): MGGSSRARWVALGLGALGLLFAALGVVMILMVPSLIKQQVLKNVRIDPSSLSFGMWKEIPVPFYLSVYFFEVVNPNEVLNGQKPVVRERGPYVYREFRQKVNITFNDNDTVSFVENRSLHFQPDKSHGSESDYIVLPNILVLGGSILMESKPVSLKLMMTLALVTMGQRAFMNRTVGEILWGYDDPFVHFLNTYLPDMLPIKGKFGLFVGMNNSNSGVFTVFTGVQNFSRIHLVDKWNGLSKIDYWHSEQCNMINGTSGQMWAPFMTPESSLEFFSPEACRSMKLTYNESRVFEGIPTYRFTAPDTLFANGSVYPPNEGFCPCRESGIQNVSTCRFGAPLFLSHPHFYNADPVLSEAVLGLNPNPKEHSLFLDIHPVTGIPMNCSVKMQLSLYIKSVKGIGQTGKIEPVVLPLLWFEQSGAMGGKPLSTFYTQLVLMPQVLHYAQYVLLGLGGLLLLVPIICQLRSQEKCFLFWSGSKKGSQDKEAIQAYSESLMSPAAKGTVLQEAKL
# GAA850 FXN act – frataxin GAA850 promoter activation. 0.56% of 360,000 active. HEK293 lucGAA850 FXN promoter luciferase reporter, 24 h; percent of 10 µM SAHA response. activation, % at 6 µM;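 active = activation above the average of all compounds screened plus 3 SD, cutoff fixed separately per campaign, cut at about 7.5% in these data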;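 also: 0% = DMSO wells and 100% = 10 µM SAHA wells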
# HIF activator – HIF pathway transcriptional activation. U2OS HRE-luciferase reporter, luminescence; normalized: DMSO 0%, desferrioxamine 100%. activation, % at 7.5 µM (by protocol). 0.32% of 300,000 active. AID 1910;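 active = mean activation of at least 10% of the iron chelator positive control signal, with at least half of replicates also reaching 10%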
# * hit, by the source's call; i = inactive; . = no result shown.
SMILES,AHR act,SR-BI DiI-HDL act,ABCB6 inh MLPCN,SR-BI DiI inh,GAA850 FXN act,HIF activator
CCN(CCO)Cc1csc2ccc(Cl)cc12,0.5,70.0*,105.0,-70.0,0.0,-0.1
CCc1sc(C(=O)NCc2ccccc2)cc1C,4.7,.,94.0,.,2.6,0.3
O=C(O)c1n[nH]c2ccccc12,3.4,.,97.0,.,-1.7,-0.3
COc1ccccc1C(=O)Nc1cc(C)ccc1NC(=O)c1ccco1,64.5*,8.2,102.0,-8.2,-2.4,-0.4
O=C1N/C(=C/c2ccc(N3CCOCC3)cc2)C(=O)N1Cc1ccc(F)cc1,50.9*,-1.6,101.0,1.6,-2.0,0.0
CC1=C(C(=O)OCC(Cl)(Cl)Cl)N2C(=O)C(NC(=O)Cc3ccccc3)C2SC1 (centres undefined),4.2,-77.5,92.0,77.5*,1.6,-0.6
O=C(Nc1cnccn1)Nc1cccc(Cl)c1Cl,49.4*,-5.5,96.0,5.5,3.2,0.0
O=C(COC(=O)Cn1cnc2ccccc21)Nc1cc(S(=O)(=O)N2CCOCC2)ccc1Cl,-2.2,-13.3,101.0,13.3,0.0,-0.1
CCc1noc(C)c1C(=O)Nc1nc2c(F)cc(F)cc2s1,61.0*,9.2,93.0,-9.2,0.5,.
O=C(Nc1nccs1)c1sc2ccccc2c1Cl,47.5*,3.8,94.0,-3.8,1.9,-0.5
CCOC(=O)C1CCN(S(=O)(=O)c2ccc3c(c2)NC(=O)C(C)S3)CC1 (centres undefined),-1.2,-5.5,93.0,5.5,-0.1,0.0
C=CCn1c(SCc2csc(-c3ccc(C)cc3)n2)nnc1-c1ccccc1OC,20.8,-22.1,91.0,22.1,2.0,-0.8
O=C(NNC(=O)c1cc2ccccc2cc1O)Nc1ccc(Br)cc1,5.3,.,86.0,7.7,0.0,0.2
C=CCn1c(O)c(N=NC(=O)CNC(=O)c2cccs2)c2ccccc21,61.3*,-1.5,101.0,1.4,2.4,-0.2
Cc1c(C(=O)NC(C)c2ccc(-n3ccnc3)cc2)cccc1[N+](=O)[O-] (centres undefined),60.5*,19.1,100.0,-19.1,-0.3,-0.9
Cc1cccc(NC(=O)CSCC(=O)Nc2ccc(N3CCOCC3)cc2N2CCOCC2)c1,.,-35.2,95.0,35.2,0.5,.
O/N=C/c1cc(Br)cc(Br)c1OCc1ccccc1,63.7*,-16.0,86.0,16.0,0.7,-0.5
COc1cc(OC)cc(-c2sc3ccc(OC)cc3c2C#CC2(N)CCCCC2)c1,10.8,-28.0,87.0,28.0,-1.1,.
N#C/C=C/C(=C\Nc1ccc(Cl)cc1)S(=O)(=O)c1ccccc1,7.8,-85.1,107.0,85.1*,1.2,-0.3
Brc1ccc(-c2cn3c(n2)CCc2ccc4cccnc4c2-3)cc1,47.1*,-26.8,94.0,26.8,-0.6,-0.2
O=C(N/N=C/c1ccc(F)cc1)c1cccc(NC(=O)c2ccc(F)cc2)c1,59.7*,-72.3,100.0,72.3*,0.9,0.5
O=C(/C=C/c1ccco1)Oc1cc(Br)cc(/C=N/NC(=O)c2ccccc2O)c1,24.2,-133.7,97.0,133.7*,-5.1,96.6*
C[C@H]1CN([C@@H](C)CO)S(=O)(=O)c2ccc(Br)cc2O[C@H]1CN(C)S(=O)(=O)c1ccccc1F,.,.,108.0,.,-0.7,.
Cc1ccc(NP(=O)(c2ccc(N(C)C)cc2NC(=O)c2cccs2)N2CCOCC2)cc1 (centres undefined),58.9*,26.1,101.0,-26.1,2.2,-0.1
CN(C)c1ccc(/C=N/NC(=O)c2ccc3c(c2)OCO3)cc1,.,-4.8,99.0,4.8,2.1,2.4
SMILES,AHR act,SR-BI DiI-HDL act,ABCB6 inh MLPCN,SR-BI DiI inh,GAA850 FXN act,HIF activator
Cc1cc(C(=O)N/N=C/c2c3ccccc3cc3ccccc23)n[nH]1,97.6*,-17.2,102.0,17.2,-1.6,0.8
COc1cccc(/C=N\NC(=O)Cn2nnc3ccccc32)c1O,2.4,19.4,102.0,-19.4,-0.1,15.9*
COC(=O)c1cc(=O)c2ccc(OC)cc2o1,.,8.9,94.0,-8.9,0.4,.
CC(C)C(=O)Nc1nc(-c2ccc(S(=O)(=O)N3CCOCC3)cc2)cs1,6.8,-1.0,98.0,1.0,1.2,-0.6
CCC(=O)c1cn(CC(=O)O)c2ccccc12,2.5,2.6,102.0,-2.6,1.8,0.6
COc1ccc2oc(=O)c(C(=O)Nc3cccc(C(C)=O)c3)cc2c1,3.5,-50.2,98.0,50.2,1.5,0.6
O=C(NNc1nc(-c2ccc(Cl)cc2)cs1)c1ccco1,43.2,16.8,94.0,-16.8,5.6,1.7
O=C(CSc1nnc(-c2cccnc2)o1)NNC(=O)c1ccc(Br)cc1,2.8,.,94.0,.,-2.1,0.2
Cc1ccc(C(=O)NC(C)c2ccc(-n3ccnc3)cc2)c(C)c1 (centres undefined),30.8,16.7,98.0,-16.7,-0.3,0.6
CCc1nc2ccc(C(=O)Nc3cccc(NS(C)(=O)=O)c3)cn2c1N(C)C(=O)Cc1ccccc1,.,.,92.0,.,-0.5,.
Clc1nssc1=Nc1ccccc1,.,9.1,98.0,-9.1,1.6,.
S=c1[nH]c(-c2ccccc2)cn1/N=C/c1ccc(Br)cc1,53.8*,-10.4,99.0,10.4,0.9,1.6
C#CCOCCOCCOCCNc1nc(N2CCN(C(=O)[C@H](CCCN=C(N)N)n3cc(C(N)[C@H](C)CC)nn3)CC2)nc(N2CCN(C(=O)[C@H](CCCN=C(N)N)n3cc(C(N)[C@@H](C)CC)nn3)CC2)n1 (some centres undefined),-3.1,8.9,93.0,-8.9,2.3,.
CN(Cc1ccccc1)C(=O)COC(=O)c1ccc2ccccc2n1,8.4,6.0,90.0,-6.0,-0.9,0.2
Cc1csc(Sc2ccc([N+](=O)[O-])cc2C(=O)OCC(=O)NC(=O)NC(C)(C)C)n1,0.6,-10.6,99.0,10.6,-0.7,0.0
NC(=S)N/N=C1\CCOc2ccc(Cl)cc21,-6.9,-73.3,100.0,73.3*,-4.0,-0.4
CCOC(=O)Nc1cc(C(=O)OCC)c(C)nc1C,0.7,10.2,102.0,-10.2,-1.3,-0.1
Cc1ccc(Nc2nc(Cl)nc(NC(C)(C)C)n2)cc1,10.4,-17.7,100.0,17.7,5.3,-15.0
O=C(NC(=S)NNC(=O)c1ccccc1O)c1cccnc1,2.1,-124.0,93.0,124.0*,-0.6,-1.0
COc1cc(NC(=O)c2ccco2)ccc1NC(=O)c1ccccc1Cl,-3.6,-64.3,102.0,64.3,0.0,0.1
CCOc1ccc2c(c1)-c1c(ssc1=S)C(C)(C)N2C,34.5,-89.1,91.0,89.1*,1.4,5.0
CC(C)Oc1ccc(CNC(=O)CC(c2ccccc2)c2cc(Cl)ccc2O)cc1 (centres undefined),-1.3,-7.0,96.0,7.0,-10.9,-0.9
NC1=NC2(CCCCC2)N=C(Nc2ccc(Br)cc2)N1,71.9*,28.4,104.0,-28.4,1.6,-0.1
COc1ccc2oc(=O)c(C(=O)NC3CCCCCC3)cc2c1,-0.3,16.1,100.0,-16.1,0.5,9.9*

# Screens from PubChem.
